Tb hexokinase: blocks Trypanosoma brucei hexokinase 1 activity. recombinant TbHK1, G6PDH-coupled NADH A340. inhibition, % at 10 µM. 220,000 compounds, 0.11% hits. AID 1430;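 active = inhibition of 50% or more in the single-dose primary screen; inactive = inhibition below 50%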
NPY Y1 blocker: blocks the human neuropeptide Y Y1 receptor; inhibition, % at 3.6 µM; HEK293-CNG Y1 cells, membrane potential fluorescence; NPY at EC95, then isoproterenol; AID 1040; 200,000 compounds, 1% hits; P25929;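 active = inhibition above the campaign mean inhibition of all tested compounds plus 3 SD, cut at about 20% in these data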
Target sequence (P25929 whole entry, looked up): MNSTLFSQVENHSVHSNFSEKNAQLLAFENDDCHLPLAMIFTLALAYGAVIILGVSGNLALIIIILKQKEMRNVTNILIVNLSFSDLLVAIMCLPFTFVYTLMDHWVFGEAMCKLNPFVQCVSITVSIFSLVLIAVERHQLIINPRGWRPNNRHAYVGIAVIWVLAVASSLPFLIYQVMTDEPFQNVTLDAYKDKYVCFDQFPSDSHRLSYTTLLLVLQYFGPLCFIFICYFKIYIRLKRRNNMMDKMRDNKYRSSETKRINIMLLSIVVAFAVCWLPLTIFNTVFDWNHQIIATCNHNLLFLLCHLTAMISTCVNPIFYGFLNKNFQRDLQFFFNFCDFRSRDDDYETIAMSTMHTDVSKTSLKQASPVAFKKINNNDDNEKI
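Test system – HEK293 Y1/CNG channel cell line · Also added – NPY agonist 25 nM, then isoproterenol 1 µM plus Ro 20-1724 25 µM · Compound dosing – one concentration, 3.6 µM, in 0.4% DMSO · Schedule – compound incubation 1 h at room temperature, readout 45 min post-stimulation · Technique – fluorescence, membrane potential probe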
NPY1 pot ag: potentiators or agonists of human neuropeptide Y receptor Y1. 220,000 compounds, 0.37% hits. NPY-Y1 expressing cells, potentiator/agonist activation. activation, % at 3.6 µM; in the data active = activation above about 33%, passing the limit was not always enough;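 also: cells stimulated with NPY at EC10 then isoproterenol at EC100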
m-calpain inh: calpain II (pig) inhibition. purified calpain II, fluorogenic peptide substrate, 30 min. inhibition, % at 16 µM. 220,000 compounds, 0.37% hits;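 active = inhibition above about 50%, limit read from the data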
NPY Y2 blocker: antagonists of human neuropeptide Y receptor Y2; NPY-Y2 expressing cells, antagonist mode; inhibition, % at 2.7 µM; 140,000 compounds, 0.99% hits; AID 793; in the data active = inhibition above about 17%
NPY2 pot ag: potentiates or activates human NPY-Y2 receptor; cells expressing NPY-Y2, potentiator/agonist read-out; activation, % at 3.6 µM; 220,000 compounds, 0.45% hits; AID 1359; in the data active = activation above about 27%;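 also: cells stimulated with NPY near EC25 plus isoproterenol at EC100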
NPY-Y1 antag ct: human NPY-Y1 antagonism in NPY-Y2 counter-screen | 710 compounds, 19% hits | cell-based NPY-Y1 antagonism counterscreen | shares compounds with NPY Y2 blocker | inhibition, % at 3.6 µM; in the data active = inhibition above about 20%;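 also: cells challenged with NPY then isoproterenol with cAMP sensed through a CNG channel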
NPY-Y2 ant conf: human NPY-Y2 antagonism, confirmation; 710 compounds, 32% hits; inhibition, % at 2.8 µM; shares compounds with NPY Y2 blocker; AID 1257; HEK293 NPY-Y2 CNG channel, membrane potential fluorescence;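 active = mean inhibition of triplicate wells above the hit cutoff set in the primary screen, cut at about 17% in these data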
Hits are given with their value; i = inactive; nt = no result given; + = active, no number. This is a sample that favours compounds with a hit; in the whole collection about 2.3% have one here.

SMILES	Tb hexokinase	NPY Y1 blocker	NPY1 pot ag	m-calpain inh	NPY Y2 blocker	NPY2 pot ag	others
CCCC/C(C)=C/[C@@H](NP(=O)(c1ccccc1)c1ccccc1)c1ccccc1	i	i	i	i	27.0	i	NPY-Y1 antag ct=22.7;NPY-Y2 ant conf=20.2
COc1ccccc1CCNC1CCC(C(C)(C)C)CC1 (centres undefined)	i	29.0	i	i	30.4	i
O=C(c1cccs1)c1cn(Cc2ccccc2Cl)c2ccccc12	i	i	i	i	19.5	i	NPY-Y1 antag ct=21.1;NPY-Y2 ant conf=i
CCN1CCN(c2nc3c(c(=O)[nH]2)CCCC3)CC1	i	i	i	i	i	i
CCCCC/C=C\C/C=C\C/C=C\C/C=C\CCCC(=O)Nc1ccc(O)cc1	nt	i	i	63.2	nt	i
c1ccc(-c2[nH]c[n+](CC3CO3)c2-c2ccccc2)cc1 (centres undefined)	68.7	i	i	i	i	i
O=C(CNC(=O)c1cccc(Cl)c1)Nc1ccc(Br)cc1C(=O)c1ccccc1	i	i	i	i	22.5	i	NPY-Y1 antag ct=i;NPY-Y2 ant conf=i
CN1CCN(c2nc(N)c(Br)c(Cl)n2)CC1	i	nt	i	i	nt	i
C=C1[C@@H](C)[C@H]2[C@H](Cc3ccccc3)NC(=O)[C@]23OC(=O)/C=C/[C@H](O)CCC[C@@H](C)C/C=C/[C@H]3[C@@H]1O	nt	20.6	i	i	nt	i
Cc1cccc(OP(=O)(NCc2ccccc2)Oc2cccc(C)c2)c1	i	i	i	i	19.1	i	NPY-Y1 antag ct=i;NPY-Y2 ant conf=i
CN1/C(=C\C=C\C2=[N+](C)c3ccc4ccccc4c3C2(C)C)C(C)(C)c2ccccc21	i	+	i	i	+	i
C=CCn1c(O)c(C(CC)=NCC2CCCO2)c(=O)[nH]c1=O (centres undefined)	i	nt	i	i	nt	i
O=C(Nc1ccc(F)cc1)c1c(O)c2c(n(Cc3ccccc3)c1=O)CCCC2	i	i	i	i	i	i
COc1ccccc1CCNC1CCCC(C)C1 (centres undefined)	i	i	i	i	i	i
O=C(c1ccccc1)c1cn(CC(=O)N2CCCc3ccccc32)c2ccccc12	i	i	i	56.2	i	i
Cc1nn(C)c(C)c1/C=C1/CC2C3CC=C4CC(O)CCC4(C)C3CCC2(C)C1=O (centres undefined)	i	26.4	i	i	46.6	i
CCCCCSc1cc(OC)c(CCN)cc1OC	i	i	53.0	i	i	i
O=P(NC(c1ccccc1)c1ccccc1)(Oc1ccccc1)Oc1ccccc1	i	21.2	i	i	37.6	i
O=C(NCc1ccc(C(=O)N2CCC3(CC2)OCCO3)cc1)c1cccc(Br)c1	i	i	i	i	i	i
O=C1C(=O)c2ccccc2-c2ccccc21	i	38.7	i	i	40.0	i
N#Cc1ccccc1Cn1cc(C(=O)c2cccs2)c2ccccc21	i	i	i	i	i	i
CN1/C(=C\C=Nc2ccccc2)C(C)(C)c2ccccc21	i	i	i	i	i	i
CCC(=NCCC(c1ccccc1)c1ccccc1)c1c(O)n(C)c(=O)n(C)c1=O	i	i	i	i	24.4	i	NPY-Y1 antag ct=i;NPY-Y2 ant conf=27.5
Cn1cc(NC(=O)CCl)cn1	i	i	i	i	nt	i
O=C(C1CC(=O)N(C2CCCCCCC2)C1)N1CCC2(CC1)OCCO2 (centres undefined)	i	i	i	i	i	i
SMILES	Tb hexokinase	NPY Y1 blocker	NPY1 pot ag	m-calpain inh	NPY Y2 blocker	NPY2 pot ag	others
CC1CCCN(CC(=O)N2CCCc3ccccc32)C1 (centres undefined)	i	i	i	i	i	i
CCCSP1(=S)NCCCO1 (centres undefined)	i	i	i	i	i	i
O=C(NC1CN2CCC1CC2)c1cc(Cl)c([N+](=O)[O-])c2nc[nH]c12 (centres undefined)	i	i	i	i	i	i
Clc1ccc(COC(Cn2ccnc2)c2ccc(Cl)cc2Cl)cc1 (centres undefined)	i	i	i	i	21.7	i	NPY-Y1 antag ct=i;NPY-Y2 ant conf=18.1
CCCCCP(=O)(O)c1ccccc1	i	i	i	i	i	i
CNCCc1nc(N)n[nH]1	i	i	i	i	i	i
C=CCN1C(=O)C2(C(C(=O)OCC)=C(N)Oc3ccccc32)c2c1c1ccccc1oc2=O (centres undefined)	i	i	i	i	i	i
COc1ccc(C2NCc3ccc4c(c3-n3cccc32)OCO4)cc1O (centres undefined)	i	i	i	i	18.7	i	NPY-Y1 antag ct=20.9;NPY-Y2 ant conf=37.1
O=C(COC(=O)c1cccc(O)c1)Nc1ccc(Cl)cc1C(=O)c1ccccc1	i	i	i	52.6	i	i
O=C(Nc1cccnc1)c1c(O)c2c(n(Cc3ccccc3)c1=O)CCCC2	i	i	i	i	18.8	i	NPY-Y1 antag ct=i;NPY-Y2 ant conf=i
COC(=O)C1C=C2c3cccc4[nH]cc(c34)CC2N(C)C1 (centres undefined)	i	nt	i	i	nt	i
COc1cc(NC(=O)CN2C3CCC2CC(O)(c2cccnc2)C3)cc(OC)c1 (centres undefined)	i	i	i	i	i	i
CCn1ncc(/C=C2/CC3C4CC=C5CC(O)CCC5(C)C4CCC3(C)C2=O)c1C (centres undefined)	i	i	i	nt	i	i
Cn1c(O)c(C(=O)c2ccccc2)c(=O)n(C)c1=O	i	i	i	i	i	i
CCOc1ccccc1NC(=O)N1CCC2(CC1)OCCO2	i	i	i	i	i	i
CCN(CC)C(=O)N[C@H]1C[C@@H]2c3cccc4[nH]cc(c34)C[C@H]2N(C)C1	i	i	83.6	i	i	72.3
CCNC(=S)N1CCn2cccc2C1c1cccnc1 (centres undefined)	i	i	i	i	nt	i
COc1ccc(Cc2nccc3cc(OC)c(OC)cc23)cc1OC	i	22.2	i	i	20.1	i
CN1C[C@H](CNC(=O)OCc2ccccc2)C[C@@H]2c3cccc4c3c(cn4C)C[C@H]21	i	i	i	i	18.1	i	NPY-Y1 antag ct=i;NPY-Y2 ant conf=i
CCOC(=O)[C@]1(C#N)[C@@H]2C=CC(C(C)=O)=CN2[C@@H](C(N)=O)[C@@H]1c1ccsc1	i	i	i	i	i	i
CCc1nc(N2CCNCC2)c(C#N)c2c1CSC(C)(C)C2	i	i	92.2	i	i	89.3
